Source: article PMC10903085 (Neurotherapeutics, 2023)
Entries after “also recorded” stand apart in the source; their conditions may differ.

Tests used:
[1] = test system: Sam68(PxxP)-FynSH3; conditions: cited from earlier work
[2] = test system: SFK; conditions: cited from earlier work
[3] = test system: primary rat neurons; assay: Modified MTT assay of Aβ toxicity in primary neurons; format: cell-based; conditions: compound 0.3, 3 or 15 μM, 90-min pretreatment, 2.5 μM Aβ, 24 h
[4] = Oral administration, brain and plasma concentrations; format: in vivo, mouse; conditions: male CD1 mice, PO 5 mg/kg, 1 h, 2 h, 4 h post-treatment
Procedure, shortened: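 Male CD1 mice received test compound orally at 5 mg/kg, formulated at 1 mg/mL in 10 % NMP, 60 % PEG400 and 30 % saline. Brain and plasma levels were measured by HPLC-MS at 1, 2 and 4 h after dosing, and the brain/plasma ratio was taken from these.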

[5] = Metabolic stability in mouse liver microsomes; format: in vitro ADME
[6] = molecular target: T1, Tau-FynSH3 interaction (Homo sapiens, UniProt P10636); assay: Tau-FynSH3 AlphaScreen; format: binding; conditions: left-hand phenyl ring removed
T1 sequence (P10636 1-441 isoform P10636-8): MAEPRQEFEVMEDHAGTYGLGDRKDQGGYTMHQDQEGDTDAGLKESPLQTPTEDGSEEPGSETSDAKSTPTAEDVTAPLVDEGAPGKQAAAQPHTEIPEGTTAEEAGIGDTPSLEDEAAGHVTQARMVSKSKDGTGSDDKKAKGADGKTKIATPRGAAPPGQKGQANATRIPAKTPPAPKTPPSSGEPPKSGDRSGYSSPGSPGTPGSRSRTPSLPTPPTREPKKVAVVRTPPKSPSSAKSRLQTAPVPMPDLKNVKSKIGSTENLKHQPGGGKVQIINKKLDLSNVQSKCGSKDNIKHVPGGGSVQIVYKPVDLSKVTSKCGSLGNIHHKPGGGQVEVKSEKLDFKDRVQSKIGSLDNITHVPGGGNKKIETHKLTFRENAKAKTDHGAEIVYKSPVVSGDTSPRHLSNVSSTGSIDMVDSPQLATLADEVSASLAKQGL

[7] = molecular target: Tau-PxxP5/6 (Homo sapiens, UniProt P10636); assay: Isothermal titration calorimetry with Tau-PxxP5/6 peptide; format: binding; conditions: 25 °C
Procedure, shortened: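 Calorimetric titration at 25 °C in 5 % DMSO. About 120 μM Tau-PxxP5/6 peptide sat in the cell and 1 mM test compound in the syringe. Sixteen 2.5 μL injections were made. Mixing heat from titrant into buffer alone was used as background, and the normalised heat was fitted to a one-set-of-sites model.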

[8] = molecular target: Tau-SrcSH3 interaction (Homo sapiens, UniProt P10636); assay: Tau-Flag PLA, Tau-SrcSH3 in HEK-293 cells; format: cell-based; conditions: 15 μM
Chain of Tau-SrcSH3 interaction (P10636 1-441 isoform P10636-8): as above
Procedure, shortened: (§1)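 HEK-293 cells on PDL/laminin coverslips in DMEM with 10 % FBS were co-transfected (Fugene) with 125 ng human 4R2N Tau-mKate2 and 500 ng GST-SH3-Flag plasmid for the relevant SH3 domain. After 24 h, test compound was added at 15 μM final, and cells were fixed 24 h later. PLA used Tau (1:1000) and Flag (1:1000) antibodies, with puncta quantified by thresholding.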

[9] = test system: Tau-tubulin interaction; assay: Tau-tubulin PLA in untransfected HEK-293 cells; format: cell-based, human; conditions: 15 μM, 24 h
Procedure, shortened: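 Untransfected HEK-293 cells were grown 48 h, then exposed to 15 μM test compound for 24 h and fixed. PLA for endogenous Tau–α-tubulin proximity used Tau (1:1000) and α-tubulin (1:2000) primary antibodies, with the permeabilisation, blocking, probe, ligation and amplification steps of the neuronal PLA.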

[10] = test system: Tau-Fyn interaction; assay: Endogenous Tau-Fyn PLA in primary neurons; format: cell-based, rat; conditions: 24 h
Procedure, shortened: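 Rat hippocampal neurons (E19 Sprague-Dawley embryos) grown on coated coverslips to DIV20, treated with test compound or vehicle, and fixed in PFA 24 h later. Cells were permeabilised in 0.25 % Triton X-100 and blocked in 5 % NGS. Tau (1:1000) and Fyn (1:250) antibodies were applied overnight at 4 °C, then Duolink PLA was run. Thresholded puncta were counted from 5–7 images per coverslip and normalised to vehicle slides; analysis was blinded.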

[11] = test system: primary neurons; assay: Multi-electrode array, Aβ-induced network hyperexcitability; format: cell-based, rat; conditions: 1 h pretreatment, 500 nM Aβ oligomers, 4 h
[12] = molecular target: Fyn (Homo sapiens, UniProt P06241); assay: Custom kinase panel for Fyn; format: binding; conditions: 3 μM; activity defined as <35 % of control
Chain of Fyn (Homo sapiens, UniProt P06241) (P06241 whole entry): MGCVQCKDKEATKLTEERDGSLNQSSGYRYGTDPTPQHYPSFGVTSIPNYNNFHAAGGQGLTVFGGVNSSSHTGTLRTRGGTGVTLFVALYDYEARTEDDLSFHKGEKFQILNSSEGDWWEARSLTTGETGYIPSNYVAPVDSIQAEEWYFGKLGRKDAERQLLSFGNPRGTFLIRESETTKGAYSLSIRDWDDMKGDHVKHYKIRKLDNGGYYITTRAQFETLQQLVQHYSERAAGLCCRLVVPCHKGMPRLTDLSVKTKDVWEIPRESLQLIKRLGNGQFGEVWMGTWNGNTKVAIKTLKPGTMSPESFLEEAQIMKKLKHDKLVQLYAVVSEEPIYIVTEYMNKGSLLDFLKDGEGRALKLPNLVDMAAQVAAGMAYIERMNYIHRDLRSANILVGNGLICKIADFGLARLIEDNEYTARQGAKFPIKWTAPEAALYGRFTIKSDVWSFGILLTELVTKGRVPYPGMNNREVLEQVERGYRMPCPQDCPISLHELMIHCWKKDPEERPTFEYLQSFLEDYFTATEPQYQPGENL

[13] = molecular target: T1, Tau-FynSH3 interaction; assay: Tau-Flag PLA, Tau-FynSH3 in HEK-293 cells; format: cell-based; conditions: HEK293, read-out: Inhibition of Tau-FynSH3 interaction (PLA)
Procedure, shortened: as §1

[14] = test system: Tau; assay: Western blot of Tau levels in primary neurons; format: cell-based, rat; conditions: 15 μM, 24 h
Procedure, shortened: (§2)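 Rat primary neurons at DIV13 were treated with 15 μM test compound or vehicle for 24 h. They were lysed in Tris/NaCl/EDTA buffer containing SDS, Triton and deoxycholate. 5 μg protein (Bradford) was run on 4–12 % bis-tris/MOPS gels and blotted to PVDF. Blots were probed overnight at 4 °C for Fyn (1:1000), then GAPDH (1:5000), stripped and reprobed for Tau (1:10,000). Infrared detection was used, with densitometry.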

[15] = molecular target: Tau-LckSH3 interaction (Homo sapiens, UniProt P10636); assay: Tau-Flag PLA, Tau-LckSH3 in HEK-293 cells; format: cell-based; conditions: 15 μM
Chain of Tau-LckSH3 interaction (P10636 1-441 isoform P10636-8): as the sequence (P10636 1-441 isoform P10636-8) above
Procedure, shortened: as §1

[16] = molecular target: FynSH3 (Homo sapiens, UniProt P06241); assay: Isothermal titration calorimetry with FynSH3; format: binding; conditions: 25 °C
Chain of FynSH3 (P06241 82-143 limits assumed): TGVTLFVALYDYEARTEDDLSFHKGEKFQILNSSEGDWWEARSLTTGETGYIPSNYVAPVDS
Procedure, shortened: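 Purified human FynSH3 from E. coli was dialysed at 4 °C into 20 mM Tris, 150 mM NaCl, pH 8.0, quantified by A280 and brought to 5 % DMSO. The cell held ~120 μM FynSH3 and the syringe 1 mM test compound. Sixteen 2.5 μL injections were made at 25 °C. Titrant-into-buffer heat was used as background, and data were fitted to a one-set-of-sites model.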

[17] = molecular target: Tau-BIN1SH3 interaction (Homo sapiens, UniProt P10636); assay: Tau-Flag PLA, Tau-BIN1SH3 in HEK-293 cells; format: cell-based; conditions: 15 μM
Chain of Tau-BIN1SH3 interaction (P10636 1-441 isoform P10636-8): as the sequence (P10636 1-441 isoform P10636-8) above
Procedure, shortened: as §1

[18] = test system: 97 kinases; assay: Eurofins DiscoverX ScanEDGE kinase panel; format: binding; conditions: 3 μM; activity defined as <35 % of control
[19] = test system: Fyn; assay: Western blot of Fyn levels in primary neurons; format: cell-based, rat; conditions: 15 μM, 24 h
Procedure, shortened: as §2

[20] = Phase IIa clinical trial, tolerable dose; cited from earlier work

UCS15A
Inhibition of Sam68(PxxP)-FynSH3 interaction [1]: inhibited | Inhibition of SFK kinase activity [2]: does not inhibit SFK kinase activity

O=C(CN1C(=O)CSc2cc(Cl)ccc21)Nc1nnc(-c2ccccn2)[nH]1 [SRI-39211, 2-(7-chloro-3-oxo-2,3-dihydro-4H-benzo[b][1,4]thiazin-4-yl)-N-(5-(pyridin-2-yl)-4H-1,2,4-triazol-3-yl)acetamide]
Amelioration of Aβ toxicity in modified MTT assay [3]: inhibited Aβ toxicity

O=C(CN1C(=O)CSc2cc(F)ccc21)Nc1nnc(-c2ccccn2)[nH]1 [SRI-39210, 2-(7-fluoro-3-oxo-2,3-dihydro-4H-benzo[b][1,4]thiazin-4-yl)-N-(5-(pyridin-2-yl)-4H-1,2,4-triazol-3-yl)acetamide]
Detection in plasma and brain after oral administration [4]: able to detect SRI-39210 in plasma, it did not cross the BBB and was not present in brain | Amelioration of Aβ toxicity in modified MTT assay [3]: inhibited Aβ toxicity | half-life [5]: 2.43 h

O=C(CN1CCCCC1)Nc1nnc(-c2ccccn2)[nH]1 [SRI-43142, 2-(piperidin-1-yl)-N-(5-(pyridin-2-yl)-4H-1,2,4-triazol-3-yl)acetamide]
Reduction of AlphaScreen activity relative to SRI-39669 [6]: 8–10 fold

O=C(CN1CCCc2ccccc21)Nc1nnc(-c2ccccn2)[nH]1 [SRI-42654, 2-(3,4-Dihydroquinolin-1(2H)-yl)-N-(5-(pyridin-2-yl)-4H-1,2,4-triazol-3-yl)acetamide]
Amelioration of Aβ toxicity in modified MTT assay [3]: inhibited Aβ toxicity

O=C(CN1CCSc2ccccc21)Nc1nnc(-c2ccccn2)[nH]1 [SRI-39669, 2-(2,3-dihydro-4H-benzo[b][1,4]thiazin-4-yl)-N-(5-(pyridin-2-yl)-4H-1,2,4-triazol-3-yl)acetamide]
Detection in plasma and brain after oral administration [4]: detected in both plasma and brain

Cc1ccc2c(c1)SCC(=O)N2CC(=O)Nc1nnc(-c2ccccn2)[nH]1 [SRI-39488, 2-(7-methyl-3-oxo-2,3-dihydro-4H-benzo[b][1,4]thiazin-4-yl)-N-(5-(pyridin-2-yl)-4H-1,2,4-triazol-3-yl)acetamide]
Amelioration of Aβ toxicity in modified MTT assay [3]: inhibited Aβ toxicity

O=C(CN1CCOc2ccccc21)Nc1nnc(-c2ccccn2)[nH]1 [SRI-42667, 2-(2,3-Dihydro-4H-benzo[b][1,4]oxazin-4-yl)-N-(5-(pyridin-2-yl)-4H-1,2,4-triazol-3-yl)acetamide]
Interaction with Tau-PxxP5/6 peptide by ITC [7]: no interaction | Inhibition of Tau-SrcSH3 interaction (PLA) [8]: did not significantly inhibit | Detection in plasma and brain after oral administration [4]: observed in both plasma and brain | Inhibition of Tau-tubulin interaction (PLA) [9]: does not inhibit Tau-tubulin interaction | Reduction of endogenous Tau-Fyn PLA ([10]; 3 μM): reduces endogenous Tau-Fyn PLA | Reduction of endogenous Tau-Fyn PLA ([10]; 15 μM): reduces endogenous Tau-Fyn PLA | Prevention of Aβ-induced network hyperexcitability (MEA) ([11]; 3 μM): prevented Aβ-induced network hyperexcitability | Prevention of Aβ-induced network hyperexcitability (MEA) ([11]; 15 μM): prevented Aβ-induced network hyperexcitability | Inhibition of Fyn kinase [12]: did not inhibit | Amelioration of Aβ toxicity in modified MTT assay [3]: ameliorates Aβ toxicity; also recorded: inhibited Aβ toxicity | inhibition at 15 µM [13]: 37% | Tau levels [14]: does not reduce | Inhibition of Tau-LckSH3 interaction (PLA) [15]: strongly inhibited | Binding to FynSH3 by ITC [16]: did not bind FynSH3 | Inhibition of Tau-BIN1 SH3 interaction (PLA) [17]: moderately inhibited | Inhibition of any of the 97 kinases [18]: did not inhibit | Fyn levels [19]: does not reduce

CN1CCN(CCOc2cc(OC3CCOCC3)c3c(Nc4c(Cl)ccc5c4OCO5)ncnc3c2)CC1 [saracatinib]
Clinical benefit in AD [20]: no clinical benefit

O=C(CN1CCOCC1)Nc1nnc(-c2ccccn2)[nH]1 [SRI-43143, 2-Morpholino-N-(5-(pyridin-2-yl)-4H-1,2,4-triazol-3-yl)acetamide]
Reduction of AlphaScreen activity relative to SRI-39669 [6]: 8–10 fold
